Screening results: PubChem BioAssay, several laboratories
MT stabilize HCS: stabilizes microtubules in HeLa cells | HeLa tubulin immunostaining HCS, 24 h; share of cells brighter than vehicle mean+2SD | actives 0.83% (n = 200,000) | % tubulin-high responders, % at 10 µM;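 active = plate Z-score above 3 for both tubulin-high and condensed-nucleus cell shares, with cell loss under 80%, at 10 µM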;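 also: anti alpha tubulin signal scored within the nucleus-defined area of each cell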
b-catenin transl: alters nuclear translocation of beta-catenin in HeLa cells; nuclear translocation activity, % at 5 µM; immunofluorescence imaging; actives 0.3% (n = 190,000); AID 1665;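 active = nuclear translocation activity above 50% at 5 µM, with a well cell count of 50 or more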;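 also: per-cell ratio of nuclear to cytoplasmic median beta-catenin stain intensity; plate controls were DMSO negative control for no effect and GSK-3 inhibitor IX positive control for full effect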
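System: HeLa cells, endogenous beta-catenin; compound dosing: 5 µM primary single dose, 0.1% DMSO, 0.02–20 µM confirmation series; incubation: 24 h compound exposure at 37°C, 5% CO2; signal: beta-catenin immunofluorescence imaging with DAPI; evaluation: % activation, nuclear-to-cytoplasmic median beta-catenin signal ratio per cell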
STAT1 blocker: STAT1 signaling inhibition | NIH 3T3 STAT1-luciferase reporter, IFN-gamma, luminescence | inhibition, % at 5.5 µM | actives 0.35% (n = 200,000);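 active = inhibition above a set limit, the mean inhibition across all tested compounds plus 3 SD, cut at about 34% in these data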;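 also: 0% = IFN-gamma with DMSO and 100% = IFN-gamma with 300 µM nifuroxazide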
STAT3 activator: increases IL-6 driven STAT3 reporter signal; U3A cells, IL-6 STAT3-luciferase reporter, luminescence; 100% = signal with IL-6 EC80 alone; actives 0.91% (n = 190,000); activation (% of control), % at 5.6 µM;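 active = activation above the screen-wide mean of compound activation plus 3 SD, cut at about 130% in these data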;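 also: 0% = background luminescence of wells with medium and substrate only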
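Assay system – human STAT1-deficient U3A cells with stable STAT3-luciferase reporter · Also added – IL-6 (33 ng/mL) · Schedule – compound 1 h, then IL-6 6 h at 37 °C · Technique – reporter luminescence signal · Evaluation – % activation versus median of IL-6-stimulated wells · Benchmarks – IL-6-only wells as 100% reference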
STAT3 inh-1: reduces IL-6 driven STAT3 reporter signal. AID 862. U3A cells, IL-6 STAT3-luciferase reporter, luminescence; host cell line lacks STAT1. inhibition, % at 5.5 µM. actives 0.89% (n = 190,000);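 active = inhibition above the mean inhibition across all screened compounds plus 3 SD, cut at about 44% in these data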;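 also: 0% = DMSO only wells and 100% = 100 µM nifuroxazide control wells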
STAT3 inh-2: confirmation of STAT3 signaling inhibitors; shares compounds with STAT3 inh-1; U3A cells, IL-6 STAT3 luciferase reporter, luminescence; cell line lacks STAT1; inhibition, % at 5.7 µM; actives 45% (n = 1,200);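 active = inhibition above the hit cutoff computed for the primary STAT3 screen, cut at about 44% in these data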;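 also: 0% = IL-6 plus DMSO and 100% = IL-6 plus nifuroxazide control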
NFkB inh STAT3ct: NF-kappaB inhibition in STAT3 inhibitor counter-screen; inhibition, % at 5.7 µM; actives 36% (n = 1,200); shares compounds with STAT3 inh-1; HEK293T NF-kB luciferase reporter, TNF-alpha induced;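 active = inhibition above the mean of solvent-only control wells plus 3 SD, cutoff set per campaign, cut at about 13% in these data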;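 also: 0% = TNF-alpha with DMSO and 100% = TNF-alpha with MG high control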
STAT1 inh STAT3c: STAT1 inhibition in STAT3 inhibitor counter-screen. inhibition, % at 5.7 µM. shares compounds with STAT3 inh-1. actives 27% (n = 1,200). NIH 3T3 STAT1-luciferase reporter, IFN-gamma induced, luminescence;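 active = inhibition above the mean plus 3 SD of solvent-only control wells, limit set per screening run, cut at about 16% in these data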;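 also: 0% = DMSO with IFN-gamma and 100% = nifuroxazide control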
* hit, by the source's call. Rows were chosen to be rich in hits. Some 2.4% of all compounds tested hit in one or more screens of this group.

O=C(COC(=O)C1Cc2ccccc2CN1C(=O)c1ccccc1)Nc1ccc(SC(F)F)cc1 (stereo unspecified) was read as MT stabilize HCS 4.4, b-catenin transl -1.6, STAT1 blocker -11.6, STAT3 activator 108.9 and STAT3 inh-1 -16.1.
NC(=O)c1ccsc1NC(=O)COC(=O)Cc1cccc2ccccc12 was read as MT stabilize HCS 0.8, STAT1 blocker 18.0, STAT3 activator 36.9, STAT3 inh-1 75.1*, STAT3 inh-2 74.3*, NFkB inh STAT3ct 18.5* and STAT1 inh STAT3c 20.2*.
For COc1ccc(N=C2C(=O)N3c4c(cccc42)C(C)=CC3(C)C)cc1 the results were MT stabilize HCS 5.1, b-catenin transl -1.3, STAT1 blocker -5.3, STAT3 activator 104.3 and STAT3 inh-1 -10.5.
Screening Cc1sc2ncnc(NCc3cccs3)c2c1C returned MT stabilize HCS 2.9, STAT1 blocker -11.3, STAT3 activator 63.7, STAT3 inh-1 48.4*, STAT3 inh-2 36.4, NFkB inh STAT3ct 12.0 and STAT1 inh STAT3c 2.4.
For O/C(=C\c1ccc2ccccc2n1)c1ccc(O)cc1O the results were MT stabilize HCS 4.6, b-catenin transl -1.9, STAT1 blocker 4.1, STAT3 activator 52.2, STAT3 inh-1 60.9*, STAT3 inh-2 28.5, NFkB inh STAT3ct -20.8 and STAT1 inh STAT3c -87.9.
CCc1ccccc1-n1nnnc1-c1cnccc1C(F)(F)F was read as b-catenin transl 2.0.
Screening Cc1cc(Cl)c(S(=O)(=O)N2CCN(c3ccc(F)cc3)CC2)cc1OCC(N)=O returned MT stabilize HCS 4.5, b-catenin transl 1.5, STAT1 blocker 4.2, STAT3 activator 64.5, STAT3 inh-1 45.0*, STAT3 inh-2 33.5, NFkB inh STAT3ct 5.8 and STAT1 inh STAT3c 1.2.
C/C(=N\OCc1nc2ccccc2c(=O)n1/N=C/c1cc(C)cc([N+](=O)[O-])c1O)c1ccccc1 was read as b-catenin transl -1.2.
Screening Cc1ccc(NC2=Nc3ccccc3CS2)cc1 returned MT stabilize HCS 1.4, b-catenin transl 5.7, STAT1 blocker 0.1, STAT3 activator 55.2, STAT3 inh-1 59.0*, STAT3 inh-2 25.5, NFkB inh STAT3ct -8.8 and STAT1 inh STAT3c -95.7.
Cc1ccc(CN(CC(=O)N/N=C/c2ccco2)S(=O)(=O)c2ccc(C)cc2)cc1 was read as MT stabilize HCS 1.3, b-catenin transl -1.2, STAT1 blocker 4.2, STAT3 activator 93.2 and STAT3 inh-1 15.0.
Screening COc1ccc(NC(=O)C(C)N2c3cccc4cccc(c34)S2(=O)=O)cc1OC (stereo unspecified) returned MT stabilize HCS 1.0, b-catenin transl 0.2, STAT1 blocker 28.4, STAT3 activator 63.6, STAT3 inh-1 46.1*, STAT3 inh-2 35.8, NFkB inh STAT3ct 4.3 and STAT1 inh STAT3c 22.2*.
`Cc1cc(Cl)c(S(=O)(=O)N2CCN(c3ccc(F)cc3)CC2)cc1OCC(=O)NC1CCCCC1` gave MT stabilize HCS 2.1, STAT1 blocker 17.7, STAT3 activator 27.3, STAT3 inh-1 88.4*, STAT3 inh-2 84.6*, NFkB inh STAT3ct 35.1* and STAT1 inh STAT3c 9.6.
COc1ccc(Cc2noc(CN3CCC(c4ccncc4)CC3)n2)cc1OC was read as MT stabilize HCS 3.5, b-catenin transl 2.8, STAT1 blocker 20.6, STAT3 activator 52.9, STAT3 inh-1 59.5*, STAT3 inh-2 29.9, NFkB inh STAT3ct 14.0* and STAT1 inh STAT3c 4.9.
Screening Cc1ccc(NC2=C/C(=N\S(=O)(=O)c3cccs3)c3ccccc3C2=O)c(C)c1 returned MT stabilize HCS 28.3, b-catenin transl -0.9, STAT1 blocker 33.1, STAT3 activator 108.7 and STAT3 inh-1 -7.0.
CCC(=O)N1CCc2cc(S(=O)(=O)Nc3ccc4c(c3)OCCO4)ccc21 was read as MT stabilize HCS 1.4, b-catenin transl 0.5, STAT1 blocker 21.0, STAT3 activator 63.8, STAT3 inh-1 46.6*, STAT3 inh-2 34.7, NFkB inh STAT3ct -2.1 and STAT1 inh STAT3c 12.4.
`Cc1ccc(-c2nc3cc(NC(=O)C(C)C)ccc3o2)cc1C` gave MT stabilize HCS 2.0, b-catenin transl -0.4, STAT1 blocker -105.5, STAT3 activator 50.4, STAT3 inh-1 60.7*, STAT3 inh-2 14.5, NFkB inh STAT3ct -32.3 and STAT1 inh STAT3c -203.5.
For COc1nccc(-c2ccc(F)cc2)c1C#N the results were MT stabilize HCS 2.1, b-catenin transl 5.3, STAT1 blocker -6.0, STAT3 activator 98.0 and STAT3 inh-1 3.8.
For c1ccc(-c2cc(-c3nn4c(-c5ccco5)nnc4s3)c3ccccc3n2)cc1 the results were MT stabilize HCS 2.7, b-catenin transl -0.1, STAT1 blocker 2.1, STAT3 activator 101.3 and STAT3 inh-1 0.4.
CCOC(=O)C1=C(CBr)NC(=O)NC1C (stereo unspecified) was read as MT stabilize HCS 6.4, b-catenin transl -2.3, STAT1 blocker 6.0, STAT3 activator 102.9 and STAT3 inh-1 4.5.
CC1=NC(=O)C(N=Nc2ccccc2C)N1c1ccccc1 (stereo unspecified) was read as MT stabilize HCS 4.6, STAT1 blocker -6.4, STAT3 activator 105.6 and STAT3 inh-1 -3.5.
`O=C(Nc1cccc(Br)c1)c1ccc(Cl)c(S(=O)(=O)N2CCOCC2)c1` gave MT stabilize HCS 3.3, b-catenin transl 4.1, STAT1 blocker 11.8, STAT3 activator 40.2, STAT3 inh-1 72.9*, STAT3 inh-2 65.9*, NFkB inh STAT3ct 15.4* and STAT1 inh STAT3c 13.3.
`CCCCCc1ccc(OCCOCCn2c[n+](C)c3ccccc32)c(CCCCC)c1` gave MT stabilize HCS 78.8, b-catenin transl -1.4, STAT1 blocker 30.7, STAT3 activator 53.9, STAT3 inh-1 56.1*, STAT3 inh-2 65.9*, NFkB inh STAT3ct 15.7* and STAT1 inh STAT3c 22.8*.
Screening COc1ccccc1NC(=S)N(Cc1ccco1)Cc1cc2cccc(C)c2[nH]c1=O returned MT stabilize HCS 4.5, b-catenin transl 5.2, STAT1 blocker 3.6, STAT3 activator 95.7 and STAT3 inh-1 2.7.
`COCCNC(=O)/C(C#N)=C/c1cc(Br)c(O)c(OC)c1` gave MT stabilize HCS 5.0, b-catenin transl -1.4, STAT1 blocker 10.9, STAT3 activator 90.6 and STAT3 inh-1 18.3.
Screening CN1c2ccccc2C(O)=C(C(=S)Nc2ccc(Cl)cc2)S1(=O)=O returned MT stabilize HCS 1.3, b-catenin transl -0.1, STAT1 blocker 8.8, STAT3 activator 101.0 and STAT3 inh-1 4.6.
Screening CCCn1c(N/N=C(C)\C=C\c2ccccc2)nc2c1c(=O)[nH]c(=O)n2C returned MT stabilize HCS 2.7, b-catenin transl -2.3, STAT1 blocker -1.6, STAT3 activator 95.4 and STAT3 inh-1 7.5.
